From ChEMBL document CHEMBL1133544, “Formaldehyde-induced alkylation of a 2'-aminoglucose rebeccamycin derivative to both A.T and G.C base pairs in DNA” (J Med Chem, 2000)
Several values for one entry are separate records, joined by “and”; a condition that tells them apart may be missing. Identical values can stand only once.

What was measured:
[1] = test system: poly(dA-dC)·poly(dG-dT) (synthetic); assay: Delta Tm value ( Tmdrug-DNA )-TmDNA ) was obtained for the covalently cross-linked compound in the absence of formaldehyde using poly(dA-dC).poly(dG-dT) at 0.05 M; settings: in vitro
[2] = Delta Tm value ( Tmdrug-DNA )-TmDNA ) was obtained for the covalently cross-linked compound in the presence of formaldehyde using twice of poly(dA-dT); format: ADME
Procedure, shortened: (§1)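 The preformed drug–nucleic acid complex, at the stated drug/DNA ratio, was treated with HCHO before melting. Melting was done in BPE buffer pH 7.0 with 20 μM nucleotide, monitored at 260 nm, heating 20–100 °C at 1 °C/min. Tm is the hyperchromic transition midpoint, and ΔTm is taken relative to free nucleic acid. Each drug concentration was run in duplicate.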

Bos taurus [3] = organism: Bos taurus; assay: Delta Tm value ( Tmdrug-DNA )-TmDNA ) was obtained for the covalently cross-linked compound in the presence of formaldehyde using calf thymus DNA at 0.1 M; format: ADME; settings: cattle
Procedure, shortened: as §1

[4] = test system: poly(dA-dC)·poly(dG-dT) (synthetic); assay: Delta Tm value ( Tmdrug-DNA )-TmDNA ) was obtained for the covalently cross-linked compound in the absence of formaldehyde using poly(dA-dC).poly(dG-dT); settings: in vitro
Bos taurus [5] = organism: Bos taurus; assay: Delta Tm value ( Tmdrug-DNA )-TmDNA ) was obtained for the covalently cross-linked compound in the presence of formaldehyde using calf thymus DNA at 1 M; format: ADME; settings: cattle
Procedure, shortened: as §1

[6] = Delta Tm value ( Tmdrug-DNA )-TmDNA ) was obtained for the covalently cross-linked compound in the presence of formaldehyde using poly(dA-dC).poly(dG-dT) at 0.1 M; format: ADME
Procedure, shortened: as §1

[7] = Delta Tm value ( Tmdrug-DNA )-TmDNA ) was obtained for the covalently cross-linked compound in the presence of formaldehyde using twice of poly(dA-dT) at 0.05 M; format: ADME
Procedure, shortened: as §1

Bos taurus [8] = organism: Bos taurus; assay: Delta Tm value ( Tmdrug-DNA )-TmDNA ) was obtained for the covalently cross-linked compound in the presence of formaldehyde using calf thymus DNA at 0.5 M; format: ADME; settings: cattle
Procedure, shortened: as §1

Bos taurus [9] = organism: Bos taurus; assay: Delta Tm value ( Tmdrug-DNA )-TmDNA ) was obtained for the covalently cross-linked compound in the absence of formaldehyde using calf thymus DNA at 0.1 M; format: ADME; settings: cattle
Procedure, shortened: (§2)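 Drug added to nucleic acid at the stated drug/DNA ratio with no HCHO, in BPE buffer pH 7.0 (6 mM Na2HPO4, 2 mM NaH2PO4, 1 mM EDTA). DNA or polynucleotide at 20 μM nucleotide. Absorbance read at 260 nm while heating 20–100 °C at 1 °C/min. Tm taken as the midpoint of the hyperchromic transition; ΔTm = Tm(drug–DNA) − Tm(DNA). Duplicate determinations at each drug concentration.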

[10] = test system: [poly(dA-dT)]2 (synthetic); assay: Delta Tm value ( Tmdrug-DNA )-TmDNA ) was obtained for the covalently cross-linked compound in the absence of formaldehyde using twice of poly(dA-dT); settings: in vivo
Bos taurus [11] = organism: Bos taurus; assay: Delta Tm value ( Tmdrug-DNA )-TmDNA ) was obtained for the covalently cross-linked compound in the absence of formaldehyde using calf thymus DNA at 0.25 M; format: ADME; settings: cattle
Procedure, shortened: as §2

[12] = Delta Tm value (Tm(drug-DNA)-Tm(DNA)) was obtained for the covalently cross-linked compound in the absence of formaldehyde using twice of poly(dI-dC) at 0.25 M; format: ADME
Procedure, shortened: as §2

[13] = Delta Tm value ( Tmdrug-DNA )-TmDNA ) was obtained for the covalently cross-linked compound in the presence of formaldehyde using twice of poly(dA-dT) at 0.1 M; format: ADME
Procedure, shortened: as §1

[14] = Delta Tm value (Tm(drug-DNA)-Tm(DNA)) was determined for the covalently cross-linked compound in the presence of formaldehyde using calf thymus DNA at 0.05 M; format: ADME; settings: cattle
Procedure, shortened: as §1

[15] = Delta Tm value (Tm(drug-DNA)-Tm(DNA)) was determined for the covalently cross-linked compound in the presence of formaldehyde using twice of poly(dI-dC) at 0.25 M; format: ADME
Procedure, shortened: as §1

Bos taurus [16] = organism: Bos taurus; assay: Delta Tm value ( Tmdrug-DNA )-TmDNA ) was obtained for the covalently cross-linked compound in the absence of formaldehyde using calf thymus DNA at 0.5 M; format: ADME; settings: cattle
Procedure, shortened: as §2

[17] = Delta Tm value (Tm(drug-DNA)-Tm(DNA)) was obtained for the covalently cross-linked compound in the absence of formaldehyde using twice of poly(dI-dC); format: ADME
Procedure, shortened: as §2

[18] = test system: poly(dA-dC)·poly(dG-dT) (synthetic); assay: Delta Tm value ( Tmdrug-DNA )-TmDNA ) was obtained for the covalently cross-linked compound in the presence of formaldehyde using poly(dA-dC).poly(dG-dT); settings: in vitro
[19] = test system: [poly(dA-dT)]2 (synthetic); assay: Delta Tm value ( Tmdrug-DNA )-TmDNA ) was obtained for the covalently cross-linked compound in the absence of formaldehyde using twice of poly(dA-dT) at 0.05 M; settings: in vivo
[20] = Delta Tm value ( Tmdrug-DNA )-TmDNA ) was obtained for the covalently cross-linked compound in the presence of formaldehyde using poly(dA-dC).poly(dG-dT) at 0.25 M; format: ADME
Procedure, shortened: as §1

[21] = Delta Tm value ( Tmdrug-DNA )-TmDNA ) was obtained for the covalently cross-linked compound in the absence of formaldehyde using calf thymus DNA.; format: ADME; settings: cattle
Procedure, shortened: as §2

[22] = Delta Tm value (Tm(drug-DNA)-Tm(DNA)) was obtained for the covalently cross-linked compound in the absence of formaldehyde using twice of poly(dI-dC) at 0.05 M; format: ADME
Procedure, shortened: as §2

[23] = Delta Tm value ( Tmdrug-DNA )-TmDNA ) was obtained for the covalently cross-linked compound in the presence of formaldehyde using twice of poly(dA-dT) at 0.5 M; format: ADME
Procedure, shortened: as §1

[24] = test system: poly(dA-dC)·poly(dG-dT) (synthetic); assay: Delta Tm value ( Tmdrug-DNA )-TmDNA ) was obtained for the covalently cross-linked compound in the absence of formaldehyde using poly(dA-dC).poly(dG-dT) at 0.1 M; settings: in vitro
Bos taurus [25] = organism: Bos taurus; assay: Delta Tm value ( Tmdrug-DNA )-TmDNA ) was obtained for the covalently cross-linked compound in the presence of formaldehyde using calf thymus DNA at 0.25 M; format: ADME; settings: cattle
Procedure, shortened: as §1

Bos taurus [26] = organism: Bos taurus; assay: Delta Tm value ( Tmdrug-DNA )-TmDNA ) was obtained for the covalently cross-linked compound in the presence of formaldehyde using calf thymus DNA.; format: ADME; settings: cattle
Procedure, shortened: as §1

[27] = Delta Tm value ( Tmdrug-DNA )-TmDNA ) was obtained for the covalently cross-linked compound in the presence of formaldehyde using twice of poly(dI-dC) at 0.05 M; format: ADME
Procedure, shortened: as §1

[28] = test system: poly(dA-dC)·poly(dG-dT) (synthetic); assay: Delta Tm value ( Tmdrug-DNA )-TmDNA ) was obtained for the covalently cross-linked compound in the absence of formaldehyde using poly(dA-dC).poly(dG-dT) at 0.25 M; settings: in vitro
[29] = Delta Tm value ( Tmdrug-DNA )-TmDNA ) was obtained for the covalently cross-linked compound in the presence of formaldehyde using twice of poly(dA-dT) at 0.25 M; format: ADME
Procedure, shortened: as §1

[30] = Delta Tm value ( Tmdrug-DNA )-TmDNA ) was obtained for the covalently cross-linked compound in the presence of formaldehyde using poly(dA-dC).poly(dG-dT) at 0.05 M; format: ADME
Procedure, shortened: as §1

Bos taurus [31] = organism: Bos taurus; assay: Delta Tm value ( Tmdrug-DNA )-TmDNA ) was obtained for the covalently cross-linked compound in the absence of formaldehyde using calf thymus DNA at 0.05 M; format: ADME; settings: cattle
Procedure, shortened: as §2

[32] = test system: [poly(dA-dT)]2 (synthetic); assay: Delta Tm value ( Tmdrug-DNA )-TmDNA ) was obtained for the covalently cross-linked compound in the absence of formaldehyde using twice of poly(dA-dT) at 0.25 M; settings: in vivo
Bos taurus [33] = organism: Bos taurus; assay: Delta Tm value ( Tmdrug-DNA )-TmDNA ) was obtained for the covalently cross-linked compound in the absence of formaldehyde using calf thymus DNA at 1 M; format: ADME; settings: cattle
Procedure, shortened: as §2

[34] = test system: [poly(dA-dT)]2 (synthetic); assay: Delta Tm value ( Tmdrug-DNA )-TmDNA ) was obtained for the covalently cross-linked compound in the absence of formaldehyde using twice of poly(dA-dT) at 0.1 M; settings: in vivo

Delta Tm [1]: 1 °C
Delta Tm [2]: 0 °C
Delta Tm (Bos taurus [3]): 11.9 °C
Delta Tm [4]: 0 °C
Delta Tm (Bos taurus [5]): 28.7 °C
Delta Tm [6]: 12.4 °C
Delta Tm [7]: 5.9 °C
Delta Tm (Bos taurus [8]): 26.2 °C
Delta Tm (Bos taurus [9]): 4 °C
Delta Tm [10]: 0 °C
Delta Tm (Bos taurus [11]): 6.7 °C
Delta Tm [12]: 8.9 °C
Delta Tm [13]: 11.9 °C
Delta Tm [14]: 6 °C
Delta Tm [15]: 10 °C
Delta Tm (Bos taurus [16]): 6.5 °C
Delta Tm [17]: 0 °C and -1 °C
Delta Tm [18]: -2 °C
Delta Tm [19]: 2 °C
Delta Tm [20]: 21.2 °C
Delta Tm [21]: 0 °C
Delta Tm [22]: 2 °C
Delta Tm [23]: 50.8 °C
Delta Tm [24]: 1.8 °C
Delta Tm (Bos taurus [25]): 22.3 °C
Delta Tm (Bos taurus [26]): 0 °C
Delta Tm [27]: 3.1 °C
Delta Tm [28]: 2.9 °C
Delta Tm [29]: 31 °C
Delta Tm [30]: 6.7 °C
Delta Tm (Bos taurus [31]): 2 °C
Delta Tm [32]: 4.8 °C
Delta Tm (Bos taurus [33]): 6.7 °C
Delta Tm [34]: 3 °C
Structure (SMILES): COC1C(CO)OC(n2c3ccccc3c3c4c(c5c6ccccc6[nH]c5c32)C(=O)N(N)C4=O)C(N)C1O (centres undefined)
